Bioassay records (PubChem BioAssay)
thrombin 1536: human alpha-thrombin inhibitors, primary screen, counter-screen for coagulation protease inhibitor project, biochemical, 1536-well, fluorogenic AMC substrate; inhibition, % at 5 µM; Boc-VPR-AMC fluorogenic substrate cleavage; 0.26% of 220,000 active; Prothrombin (Homo sapiens), P00734;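 active = inhibition at or above 40%; inactive = inhibition below 40%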;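 also: 0% = enzyme with no compound and 100% = wells without enzyme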
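Material: Human alpha-thrombin protein | Buffer or medium: pH 7.5 Tris-saline with Tween 20 | Reagent: Boc-VPR-AMC substrate, 15 µM final | Schedule: Reaction at ambient temperature | Detection: AMC fluorescence at 355 nm excitation and 460 nm emission | Evaluation: Percent inhibition scaled between no-compound controls and no-enzyme blanks | Controls: no-compound enzyme wells and no-enzyme blanks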
FXIa inh: human FXIa protease inhibitors, primary screen, biochemical, 1536-well; 0.14% of 220,000 active; purified FXIa, Boc-Glu-Ala-Arg-AMC fluorogenic substrate; Coagulation factor XI (Homo sapiens), P03951; AID 798, 2007; inhibition, % at 5 µM;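 active = inhibition of at least 40%; inactive = inhibition below 40%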;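 also: fluorescence of freed AMC excited at 355 nm; 0% = enzyme without compound and 100% = no enzyme blank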
AHR activator: AHR activators, primary screen, cell-based, luminescence, luciferase reporter, human; Aryl hydrocarbon receptor (Homo sapiens), P35869; AHR-responsive luciferase reporter cells; activation, % at 5 µM; 2.5% of 320,000 active; in the data active = activation above about 47%;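 also: 0% = vehicle wells and 100% = reference agonist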
Target sequence (P35869 whole entry, looked up): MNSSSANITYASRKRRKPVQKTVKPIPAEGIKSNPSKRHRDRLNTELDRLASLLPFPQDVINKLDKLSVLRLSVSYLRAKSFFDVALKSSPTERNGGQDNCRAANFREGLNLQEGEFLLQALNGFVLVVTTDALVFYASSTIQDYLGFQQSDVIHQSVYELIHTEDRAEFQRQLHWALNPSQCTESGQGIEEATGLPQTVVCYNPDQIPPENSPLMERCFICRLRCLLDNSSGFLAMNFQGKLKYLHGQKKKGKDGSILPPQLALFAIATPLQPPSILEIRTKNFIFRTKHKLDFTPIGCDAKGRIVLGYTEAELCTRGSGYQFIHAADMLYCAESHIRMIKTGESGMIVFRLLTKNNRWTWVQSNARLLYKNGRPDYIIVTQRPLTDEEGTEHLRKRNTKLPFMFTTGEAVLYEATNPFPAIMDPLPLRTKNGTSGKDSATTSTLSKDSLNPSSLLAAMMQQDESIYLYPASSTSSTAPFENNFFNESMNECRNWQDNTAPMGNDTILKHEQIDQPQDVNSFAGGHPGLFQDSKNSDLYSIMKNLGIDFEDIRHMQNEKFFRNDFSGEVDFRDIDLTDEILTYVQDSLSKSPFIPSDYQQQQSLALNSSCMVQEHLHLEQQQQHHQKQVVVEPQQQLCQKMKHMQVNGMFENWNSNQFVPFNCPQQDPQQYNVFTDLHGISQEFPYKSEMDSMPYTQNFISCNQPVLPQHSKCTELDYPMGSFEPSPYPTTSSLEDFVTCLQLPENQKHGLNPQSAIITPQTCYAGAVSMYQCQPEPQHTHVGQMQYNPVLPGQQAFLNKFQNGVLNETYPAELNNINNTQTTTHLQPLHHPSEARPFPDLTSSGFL
FXIIa inh: human FXIIa protease inhibitors, primary screen, biochemical, 1536-well. Coagulation factor XII (Homo sapiens), P00748. purified FXIIa, Boc-QGR-AMC fluorogenic substrate, 2 h. inhibition, % at 5 µM. 0.3% of 220,000 active. AID 800, 2007; in the data active = inhibition above about 40%;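 also: 0% = enzyme with no compound and 100% = blank without enzyme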
STAT3 activator: IL-6 driven STAT3 reporter potentiators, primary screen, U3A cells, luciferase, luminescence, MLSCN library | IL-6 STAT3-luciferase reporter; 100% = signal with IL-6 EC80 alone | activation (% of control), % at 5.6 µM | 0.91% of 190,000 active;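 active = activation above the screen-wide mean of compound activation plus 3 SD, cut at about 130% in these data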;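 also: 0% = background luminescence of wells with medium and substrate only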
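Test system: STAT3-luciferase reporter U3A cells; Detection: reporter luminescence signal; Times: 1 h compound pre-exposure, 6 h IL-6 stimulation, 37 °C; Benchmarks: IL-6-only high control; Also added: IL-6 stimulus at 33 ng/mL final.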
hK5 inh: human KLK5 protease inhibitors, primary screen, biochemical, 1536-well; 0.59% of 210,000 active; Kallikrein-5 (Homo sapiens), Q9Y337; recombinant hK5, fluorogenic AMC substrate cleavage; inhibition, % at 5 µM;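 active = inhibition of 40% or more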;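 also: 0% = enzyme controls without compound and 100% = no-enzyme blanks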
Numbers without * were called inactive; / = not tested or not shown. Compounds with a hit are over-represented: about 3.5% of the library has one in this group of screens.

SMILES	thrombin 1536	FXIa inh	AHR activator	FXIIa inh	STAT3 activator	hK5 inh
CC(=O)n1nc(-c2ccccc2)nc1NCc1ccc(N(C)C)cc1	61*	-6	26	-7	105	-24
Cc1ccc(NC(=O)CSc2ccc3nnc(-c4cccnc4)n3n2)cc1	/	/	63*	/	/	/
Cc1cnc(NC(=O)c2cc3c(C)nn(-c4ccccc4)c3s2)s1	-3	-4	61*	6	105	8
CCn1nc(C)c(/C=N/NC(=S)Nc2ccc(Cl)cc2Cl)c1C	-6	2	53*	9	104	-12
CCn1c2ccccc2c2cc(NC(=O)c3ccccc3-c3ccccc3C(=O)O)ccc21	-5	1	1	-1	/	1
O=C(/C=C/c1ccccc1Cl)Nc1ccncc1	0	3	-3	14	97	-31
CCCn1c(/N=C/c2ccc3c(c2)OCO3)nc2ccccc21	14	5	-1	12	101	43*
COc1ccc(-c2cc(C(=O)Nc3nc4c(C)cccc4s3)c3ccccc3n2)cc1OC	-6	-12	18	-2	134*	22
Cc1ccc(-c2cc(=O)c3ccccc3[nH]2)cc1	-1	14	50*	9	94	-8
COc1ccc(NC(=O)CSc2nnc(-c3cnccn3)n2C)cc1OC	/	/	4	/	/	/
COc1ccc(NC(C)C(=O)Nc2cccc(S(=O)(=O)N3CCOCC3)c2)cc1OC (stereo unspecified)	/	/	2	/	/	/
O=c1cc(-c2ccccc2)[nH]n1-c1ccc([N+](=O)[O-])cc1	0	5	-1	15	95	4
O=C(NCCOC(=O)C1COc2ccccc2O1)C1COc2ccccc2O1 (stereo unspecified)	25	5	2	0	103	46*
O=C1CC(N2CCC(c3nc4ccccc4o3)CC2)C(=O)N1c1ccc(Cl)c(C(F)(F)F)c1 (stereo unspecified)	-4	42*	6	-8	98	-21
Cc1csc(NC(=O)c2nn(C)c(C)c2[N+](=O)[O-])n1	1	9	36	8	94	-4
COc1cccc(N=Nc2ccc3ccccc3c2O)c1	/	/	78*	/	/	/
COc1ccc(NC(=S)Nc2cc(C)ccn2)c(OC)c1	-1	20	27	28	141*	-4
Cc1ccc(C)c(N(CC(N)=O)S(C)(=O)=O)c1	-2	-3	1	19	99	-15
COc1ccc(C(=O)Nc2ccc(-c3nnn(CC(=O)NCc4ccco4)n3)cc2)cc1	-4	-3	7	2	/	-2
COc1ccccc1/C=N/NC(=S)Nc1cccnc1	-11	-2	59*	0	89	-6
O=C(Nc1ccccc1)/C(=C1\CCCN1)[N+](=O)[O-]	-9	2	9	-54	93	4
COc1cc(C(=O)Oc2ccccc2/C=N/NC(=O)c2ccc(Cl)cc2Cl)cc(OC)c1OC	0	0	59*	10	116	-7
O=C1c2cccc3cc([N+](=O)[O-])cc(c23)C(=O)N1CCN1CCCC1	-4	-1	/	6	/	0
O=C(Nc1nc2ccc(F)cc2s1)C1CCCO1 (stereo unspecified)	4	4	10	18	99	-5
CCOc1ccccc1NC(=O)NCCc1c[nH]c2ccccc12	/	/	64*	/	/	/
SMILES	thrombin 1536	FXIa inh	AHR activator	FXIIa inh	STAT3 activator	hK5 inh
O=C(NCc1nc(-c2ccccc2)no1)c1cccs1	1	-3	-1	-5	93	-22
O=C1c2ccccc2NC(c2cccc(O)c2)N1Cc1ccco1 (stereo unspecified)	-4	2	48*	4	/	-2
O=C(NC1CCCCC1)c1cc(-c2cccc(Cl)c2)on1	/	/	-12	/	/	/
O=C(/C=C/c1ccco1)NC(=S)Nc1cccc(-c2nc3ccccc3o2)c1	0	4	57*	12	107	-10
CCS(=O)(=O)N1CCC2(CC1)OCCN2S(=O)(=O)c1ccc(C)cc1	/	/	0	/	/	/
CSCCC(NS(=O)(=O)c1ccccc1F)C(=O)OCc1ccccc1Cl (stereo unspecified)	0	-4	-1	5	104	-14
Cc1c(C(=O)NC2CCOC2)oc2c(F)cccc12 (stereo unspecified)	/	/	79*	/	/	/
O=C(C[n+]1ccc(C(=O)NCc2ccccc2)cc1)c1ccc(Cl)cc1	/	/	0	/	/	/
CCn1c(SCC(N)=O)nnc1C(C)C	97*	-2	0	8	97	-1
CCOc1ccccc1NC(=O)CSc1nnc(CNC(=O)c2c(F)cccc2Cl)o1	/	/	6	/	/	/
CC(C)(C)NC(=O)NC(=O)COC(=O)c1cccc(S(=O)(=O)N2CCCCC2)c1	-1	6	2	16	97	-11
c1cnc2c(OCc3cn4cccnc4n3)cccc2c1	2	5	71*	14	99	-9
Cc1cc(C)nc(SCC(=O)N2CCc3ccccc32)n1	/	/	73*	/	/	/
Nc1nonc1-c1nc2ccccc2n1Cc1ccc(F)cc1Cl	-7	-12	4	1	161*	2
Cc1cc(=O)oc2c1c(C)nn2-c1cccc(Cl)c1	5	-1	71*	6	98	-5
COc1ccccc1CN1CC(C(=O)N(C)Cc2[nH]c3ccccc3c2C)CCC1=O (stereo unspecified)	/	/	32	/	/	/
O=C(NC(=S)Nc1ccccc1N1CCOCC1)c1ccc(Br)cc1	/	/	55*	/	/	/
CCC(C)(C)C1CCC(=NNC(=S)Nc2cccnc2)CC1 (stereo unspecified)	-6	0	69*	11	102	-6
Nn1c(SCC(=O)Nc2ccc(F)cc2)nnc1-c1ccccn1	1	7	48*	10	104	3
C/C(=N\Nc1nc(C)c(C)s1)c1ccc([N+](=O)[O-])cc1	-8	12	2	8	93	-5
O=c1cc(-c2ccc(F)cc2)oc2ccccc12	/	/	71*	/	97	/
CCCN1CCC(NC23CC4CC(CC(C4)C2)C3)CC1	/	/	-1	/	/	/
COc1ccc(C(=O)Nc2cc(OC)cc(OC)c2)cc1	-1	-6	57*	6	81	-2
c1ccc2c(c1)Nc1cc3ccccc3cc1S2	-3	-1	60*	3	/	0
C=CCN(Cc1cn(C)nc1-c1cccc(Cl)c1)C1CCS(=O)(=O)C1 (stereo unspecified)	0	2	19	10	112	/
O=C(CN(C(=O)CSc1nnc(COc2ccccc2)o1)c1ccc(F)cc1)NC1CCCCC1	25	6	-2	31	102	130*
O=C(NCCC(=O)N(CCc1ccccc1)Cc1ccccc1)c1ccc([N+](=O)[O-])cc1	/	/	9	/	/	/
O=C(CCC(=O)c1cccs1)OCC(=O)c1ccc(F)cc1	/	/	-1	/	/	/
